Compound activity as filed in PubChem BioAssay.
This is a sample that favours compounds with a hit; in the whole collection about 4.1% have one here.
KCNQ1 pot: potentiators or activators of human KCNQ1 potassium channel; B-score at 10 µM; AID 2648; P51787; 310,000 compounds, 0.35% hits; CHO-K1 KCNQ1, thallium flux FluxOR fluorescence; active compounds read high;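 active means fluorescence ratio B-score, a plate-corrected score, at least three library SD, with initial intensity B-score within 5 SD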
Target sequence (P51787 whole entry, looked up): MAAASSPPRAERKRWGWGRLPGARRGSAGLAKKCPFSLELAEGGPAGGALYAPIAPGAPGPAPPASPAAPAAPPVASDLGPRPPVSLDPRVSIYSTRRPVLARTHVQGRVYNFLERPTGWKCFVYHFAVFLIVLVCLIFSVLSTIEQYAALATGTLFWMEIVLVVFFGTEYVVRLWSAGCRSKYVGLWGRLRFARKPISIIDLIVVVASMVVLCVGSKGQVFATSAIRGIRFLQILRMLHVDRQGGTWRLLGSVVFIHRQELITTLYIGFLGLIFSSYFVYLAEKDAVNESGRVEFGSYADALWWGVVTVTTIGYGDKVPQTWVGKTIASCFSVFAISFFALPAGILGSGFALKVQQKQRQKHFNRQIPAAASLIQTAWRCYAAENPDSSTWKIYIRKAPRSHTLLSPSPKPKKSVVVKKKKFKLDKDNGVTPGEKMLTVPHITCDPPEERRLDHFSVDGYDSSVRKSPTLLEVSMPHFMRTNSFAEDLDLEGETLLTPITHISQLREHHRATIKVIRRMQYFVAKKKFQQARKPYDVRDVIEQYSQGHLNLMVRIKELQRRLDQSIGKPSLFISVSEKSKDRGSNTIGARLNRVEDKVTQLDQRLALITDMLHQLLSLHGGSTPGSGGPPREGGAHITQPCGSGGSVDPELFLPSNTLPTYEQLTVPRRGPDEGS
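assay system = KCNQ1-transfected CHO-K1 cells | medium = assay buffer with matched DMSO | probe or stimulus = depolarizing K+/Tl+ stimulus, K2SO4 and Tl2SO4 each 12.5 mM in 5x stock | dosing = single dose | incubation = dye 90 min, compound 20 min, room temperature | detection = kinetic FluxOR fluorescence, 10 s baseline plus 110 s post-stimulus | evaluation = ratio B score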
KCNK3 block: human KCNK3 channel inhibition, primary screen. O14649. 340,000 compounds, 0.84% hits. B-score at 10 µM. CHO-KCNK3 thallium flux, FluxOR fluorescence; active compounds read low;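 active means B-score under library mean minus 4 SD, starting fluorescence ratio at most library mean plus 5 SD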;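 further: more negative B-score means stronger inhibition of thallium flux through KCNK3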
KCC2 mod: modulates chloride dependent transport by human KCC2. Q9H2X9. KCC2 cells, thallium flux FluoZin-2 fluorescence. B-score of Tl+ flux slope (higher = more flux/activation; lower = inhibition) at 10 µM. 190,000 compounds, 2.2% hits. AID 1456;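 active means thallium flux slope and its plate-corrected score both differing from the plate sample mean at a set confidence after two filtering rounds, in either direction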;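 further: slope of fluorescence scaled to starting intensity during 10 to 20 s after thallium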
hERG rescue: shields human hERG channel from block by proarrhythmic agents. Q12809. CHO-hERG, FluxOR thallium flux, dofetilide IC70 present. activation (rescue from dofetilide block), less the hit threshold, % at 10 µM. 310,000 compounds, 0.51% hits. AID 1511;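 active means activation above the mean of controls blocked by dofetilide plus 5 SD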;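 further: thallium influx through hERG after potassium depolarization seen as dye fluorescence rise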
KCNK9 block: blocks the human KCNK9 two-pore domain potassium channel. Q9NPC2. HEK293 KCNK9, FluxOR thallium flux fluorescence; active compounds read low. B-score at 10 µM. 310,000 compounds, 1.2% hits;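 active means ratio B-score over 3 SD below the library mean, with starting fluorescence within 5 SD of its mean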;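 further: negative B-score means less thallium flux so channel inhibition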
KCNQ1 block: inhibitors of human KCNQ1 potassium channel | P51787 | CHO-K1 KCNQ1, FluxOR thallium flux fluorescence; active compounds read high | B-score at 10 µM | 310,000 compounds, 1.3% hits;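 active means compounds whose thallium flux B-score, printed positive for inhibition, exceeds three library SD while starting fluorescence stays within three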;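 further: channel opened by potassium depolarization with thallium stimulus after 20 min compound exposure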
KCNQ1 inh valid: human KCNQ1 channel inhibition, validation assay. shares compounds with KCNQ1 block. KCNQ1 cell line, FluxOR thallium flux fluorescence. inhibition, % at 10 µM. 1,600 compounds, 93% hits. AID 588353;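 active means primary screen active, with duplicate mean exceeding buffer control mean plus 3 SD of buffer wells, cut at about 28% in these data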
CHO KCNQ1 ctr: counter-screen for KCNQ1 inhibitors: effect in parental CHO cells | shares compounds with KCNQ1 block | parental CHO-K1, FluxOR thallium flux fluorescence ratio; active compounds read low; zero means no signal rise above baseline | fluorescence ratio (Tl flux) at 10 µM | 1,600 compounds, 21% hits | AID 588366;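 active means mean of duplicate thallium-flux fluorescence ratios in parental host cells more than 5 SD below the buffer control mean, cut at about 0.38 in these data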;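 further: ratio is peak minus minimum fluorescence divided by baseline fluorescence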
KCNQ1 APC inh: confirmation of human KCNQ1 potassium channel inhibitors by electrophysiology; shares compounds with KCNQ1 block; KCNQ1-CHO cells, automated patch clamp current; calls only at 10 µM; 490 compounds, 20% hits; AID 624120;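 active means KCNQ1 current drop exceeding 3 SD of negative control wells, seen in both duplicate runs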;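 further: steady state current during a 2 s step from -80 to +40 mV; negative values mean current inhibition and positive values mean potentiation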
KCNQ2 spec: KCNQ1 inhibitor that also blocks rat KCNQ2 channel; KCNQ2 cells, FluxOR thallium flux fluorescence; inhibition, % at 10 µM; shares compounds with KCNQ1 block; 1,600 compounds, 71% hits;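 active means mean percent inhibition of the KCNQ2 thallium signal more than 5 SD above the buffer-only control wells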;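 further: KCNQ2 expressed in CHO cells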
KCNQ1-KCNE1 inh: selectivity of KCNQ1 inhibitors: inhibition of human KCNQ1/KCNE1 channel | shares compounds with KCNQ1 block | KCNQ1/KCNE1 cells, FluxOR thallium flux fluorescence | inhibition, % at 10 µM | 1,600 compounds, 77% hits | AID 652147;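 active means mean percent inhibition of duplicate wells above the buffer-only control mean plus 3 SD of those controls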
Hits are given with their value; . = inactive; / = no result shown; + = active, no number.

SMILES | KCNQ1 pot | KCNK3 block | KCC2 mod | hERG rescue | KCNK9 block | KCNQ1 block | KCNQ1 inh valid | CHO KCNQ1 ctr | KCNQ2 spec | KCNQ1-KCNE1 inh | others
Cc1ccc2cc(CN(CCN(C)C)C(=S)Nc3ccccc3)c(=O)[nH]c2c1C | . | . | . | 11.7 | . | 7 | 55.5 | . | . | 86.0%
C/C(=N\NC(=O)c1csc(C)c1C)c1ccco1 | . | . | . | . | . | . | / | / | / | /
CCOc1cc(/C=N/NC(=O)CNc2cccc(C)c2)ccc1OC(=O)c1ccccc1 | . | . | . | . | . | . | / | / | / | /
S=C(NCCc1cccc(Cl)c1)NC1CCCCC1 | . | . | / | . | . | 8 | 64 | . | 74% | 56%
CC(NS(=O)(=O)OCC(Cl)(Cl)Cl)c1ccc(Br)cc1 (stereo not drawn) | . | . | / | . | . | 7 | 126 | . | 73% | 104% | KCNQ1 APC inh=.
C/C(=N/OC(=O)c1ccc(C)cc1)c1cccs1 | . | . | / | . | . | . | / | / | / | /
Cc1ccc(-c2csc(=Nc3cccnc3)n2CCCn2ccnc2)cc1C | . | . | . | . | . | 12 | 42 | . | 80% | .
CC(C)CC(NS(=O)(=O)OCC(Cl)(Cl)Cl)c1ccccc1 (stereo not drawn) | . | . | / | . | . | 12 | 56 | . | 65% | .
COc1cccc(-c2c[nH]c(=O)[nH]c2=O)c1 | . | . | / | . | . | . | / | / | / | /
O=C(Nc1ccc(N2CCOCC2)c(S(=O)(=O)Nc2cc(Cl)ccc2Cl)c1)c1cccnc1 | . | . | . | . | . | . | / | / | / | /
Oc1cc2ccccc2cc1-c1n[nH]c(=S)o1 | . | . | . | . | . | 7 | . | . | . | .
Cc1ccc(C)c(N2CCN(C(=O)c3ccc4nsnc4c3)CC2)c1 | . | . | / | . | . | . | / | / | / | /
CSc1nnc(-c2cc(Br)ccc2N=Cc2c(C)[nH]n(-c3ccccc3)c2=O)c(=O)[nH]1 | . | . | . | . | . | . | / | / | / | /
CCOc1ccc(S(=O)(=O)c2cn(C)c3cc(OC)c(OC)cc3c2=O)cc1 | . | . | / | . | . | . | / | / | / | /
CCc1c(C2(O)CCCCC2)[nH]c2c(C(=O)OC)cc(Cl)cc12 | . | . | / | . | . | 6 | 125.5 | 0.377 | 119.7% | 123.0%
COc1cccc(CN(C)C(=O)Cc2c[nH]c3ccccc23)c1OC | . | . | / | . | . | . | / | / | / | /
CCOc1cc(N2CCOCC2)c(OCC)cc1NC(=O)CN1C(=O)NC(C)(c2ccc(OC)cc2)C1=O (stereo not drawn) | / | . | / | / | / | / | / | / | / | /
S=C(NCCc1ccccc1)Nc1ccc(Cl)cc1Cl | . | . | / | . | . | 7 | 33.5 | . | . | .
COc1cccc(-c2cc3nc(-c4ccccc4)cc(N4CCCC(O)C4)n3n2)c1 (stereo not drawn) | . | . | . | . | . | 9 | 85 | . | 134% | 182%
CCN(CCCNC(=O)COc1cc(=O)n(C)c2ccccc12)c1ccccc1 | . | . | . | . | . | . | / | / | / | /
Cc1cc(Cl)ccc1NC(=S)NCCc1ccc(Cl)cc1 | . | . | / | . | . | 14 | 69.5 | . | 78.7% | 103.0%
CCCN1CCc2c(sc(NC(=O)C3CCN(S(=O)(=O)c4cccs4)CC3)c2C(N)=O)C1 | . | . | / | . | . | . | / | / | / | /
C[C@H](CO)N1C[C@H](C)[C@@H](CN(C)S(C)(=O)=O)Oc2ccc(NC(=O)CCC(F)(F)F)cc2C1=O | / | . | / | / | / | / | / | / | / | /
O=C(NCC1(c2ccccc2)CCCC1)C1(c2ccccc2)CCCC1 | . | . | . | . | . | 6 | 112 | . | 108% | 152% | KCNQ1 APC inh=.
O=C(Cc1cccc(C(F)(F)F)c1)Nc1cc(S(=O)(=O)N2CCOCC2)ccc1N1CCCC1 | / | . | / | / | / | / | / | / | / | /
SMILES | KCNQ1 pot | KCNK3 block | KCC2 mod | hERG rescue | KCNK9 block | KCNQ1 block | KCNQ1 inh valid | CHO KCNQ1 ctr | KCNQ2 spec | KCNQ1-KCNE1 inh | others
CCN(CC)CCCn1c(=S)[nH]c2cc(C(=O)OC)ccc2c1=O | . | . | . | . | . | . | / | / | / | /
COc1ccc(CN=Cc2[nH]c3ccc(Br)c(Cl)c3c2O)cc1 | . | . | . | . | . | 7 | 116 | 0.37 | 111% | 92%
CCOC(=O)c1cc(C(C)(C)C)oc1CNC(=O)c1c(C)oc2c1CCCC2 | . | . | . | . | . | 10 | 141 | . | 120% | 142% | KCNQ1 APC inh=.
CC12CCC(C(=O)Nc3nccs3)(OC1=O)C2(C)C (stereo not drawn) | . | . | . | . | . | . | / | / | / | /
CC(NS(=O)(=O)c1ccc(Cl)c(Cl)c1)C(=O)OCC(=O)Nc1ccc2c(c1)OCO2 (stereo not drawn) | . | . | . | . | . | 6 | . | . | 62% | .
Cc1ccc(-c2cc(-c3ccccc3)c(C#N)c(N)n2)o1 | . | . | . | . | . | 6 | 34 | . | . | 48%
COc1ccc(Cl)cc1N1C(=NC(=O)C2CCCO2)SC2CS(=O)(=O)CC21 (stereo not drawn) | . | . | / | . | . | . | / | / | / | /
COc1ccc(N(C(=O)Nc2ccc(Cl)cc2)C2=NCCC2)cc1 | . | . | . | . | . | 12 | 130 | 0.37 | 132% | 200%
O=C(NCCC1CCCCN1S(=O)(=O)c1ccc(F)cc1)C(=O)Nc1ccccc1 (stereo not drawn) | . | . | / | . | . | . | / | / | / | /
CCOc1ccccc1NC(=O)C(OC(=O)c1ccccc1)c1ccccc1 (stereo not drawn) | . | . | . | . | -6.9 | 6 | 90 | . | 107% | 126% | KCNQ1 APC inh=.
C=CCNc1sc(C(=O)c2ccccc2)c(N)c1-c1nc2ccccc2s1 | . | . | . | . | . | 7 | 57 | . | 73% | 84%
Cc1cc(OCCn2ccnc2)ccc1C(C)C | . | . | . | . | . | 6 | . | . | 64% | 42%
O=C(CSc1nnc(SCc2ccccc2)s1)N/N=C/C=C\c1ccco1 | . | . | . | . | . | . | / | / | / | /
O=C(NCCCCc1ccccc1)C1CC(c2ccc(C(F)(F)F)cc2)=NO1 (stereo not drawn) | . | . | . | . | . | . | / | / | / | /
C=CCSc1nc2c(c(C3CC=CCC3)c1C#N)CCC2 (stereo not drawn) | . | . | . | . | -7.7 | 6 | 88 | . | 101% | 143% | KCNQ1 APC inh=.
